Calls of active or inactive are those of the source. The rule behind the calls is not given here.
Experiments:
[1] = Toxicity in BALB/c nude mouse xenografted with human MDA-MB-231 cells assessed as lung tissue damage at 25 to 50 mg/kg, ip administered every 3 days for 4 weeks; format: organism-based; settings: in vivo, 672 h, dose 25-50 mg/kg
In short: (§1)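 Xenograft-bearing nude mice (MDA-MB-231, s.c. right flank, treated from about 100 mm³) received 25 or 50 mg/kg i.p. every three days for four weeks. At the end mice were euthanized, and visceral organs were fixed in 4% paraformaldehyde for histopathology.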

MDA-MB-231 [2] = assay: Induction of apoptosis in human MDA-MB-231 cells assessed as increase in cleaved caspase-9 expression after 12 hrs by Western blotting analysis; format: functional, cell-based; settings: dose 160-640 nM
In short: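 MDA-MB-231 cells exposed to graded concentrations or 0.1% DMSO; the methods state 24 h, the legend 12 h. Lysed in RIPA, 80 µg protein per lane on SDS-PAGE and transferred to PVDF. Probed overnight at 4°C for caspase-3, cleaved caspase-3, caspase-9 and cleaved caspase-9, with GAPDH as loading control. HRP secondaries, ECL detection, densitometry. n = 4.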

MDA-MB-231 [3] = assay: Induction of apoptosis in human MDA-MB-231 cells assessed as late apoptotic cells at 640 nM incubated for 12 hrs by annexin V-FITC/PI based flow cytometric analysis (reference value: 0.7%); format: functional
In short: (§2)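 Cells exposed to compound or 0.1% DMSO for 12 h at 37°C, then resuspended in PBS at 1×10^5 cells/mL. Stained with annexin V-FITC and PI for 20 min at room temperature in the dark, then analysed by flow cytometry. Quadrant percentages reported: lower right early apoptotic, upper right late apoptotic. n = 4, mean ± SD.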

[4] = Toxicity in BALB/c nude mouse xenografted with human MDA-MB-231 cells assessed as effect on body weight at 25 to 50 mg/kg, ip administered every 3 days for 4 weeks; format: organism-based; settings: in vivo, 672 h, dose 25-50 mg/kg
In short: (§3)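 Nude mice given 3×10^6 MDA-MB-231 cells in 200 µL PBS, injected subcutaneously into the right flank. Once tumors reached about 100 mm³, mice were randomized into four groups. Dosing was 25 or 50 mg/kg i.p. every three days for four weeks. Tumor volume, tumor weight and body weight were followed. n = 6, mean ± SD.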

MDA-MB-231 [5] = assay: Inhibition of colony formation in human MDA-MB-231 cells at 160 to 640 nM treated for 24 hrs and incubated for 2 weeks by crystal violet staining based assay; format: functional, cell-based; settings: dose 160-640 nM
In short: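 MDA-MB-231 cells seeded at 1000 per well and left 24 h. Treated with DMSO vehicle or compound for 24 h, then grown two weeks with medium changed twice weekly. Colonies fixed in 4% paraformaldehyde and stained with 0.05% crystal violet. Result expressed as % of vehicle. n = 4.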

[6] = molecular target: T1, Glutaminase kidney isoform, mitochondrial (Homo sapiens) (UniProt O94925); assay: Inhibition of GLS1 in human MDA-MB-231 cells assessed as reduction in glutamate production incubated for 12 hrs by Amplex red glutamic acid assay; format: cell-based; settings: dose 40-640 nM
T1 sequence (whole entry): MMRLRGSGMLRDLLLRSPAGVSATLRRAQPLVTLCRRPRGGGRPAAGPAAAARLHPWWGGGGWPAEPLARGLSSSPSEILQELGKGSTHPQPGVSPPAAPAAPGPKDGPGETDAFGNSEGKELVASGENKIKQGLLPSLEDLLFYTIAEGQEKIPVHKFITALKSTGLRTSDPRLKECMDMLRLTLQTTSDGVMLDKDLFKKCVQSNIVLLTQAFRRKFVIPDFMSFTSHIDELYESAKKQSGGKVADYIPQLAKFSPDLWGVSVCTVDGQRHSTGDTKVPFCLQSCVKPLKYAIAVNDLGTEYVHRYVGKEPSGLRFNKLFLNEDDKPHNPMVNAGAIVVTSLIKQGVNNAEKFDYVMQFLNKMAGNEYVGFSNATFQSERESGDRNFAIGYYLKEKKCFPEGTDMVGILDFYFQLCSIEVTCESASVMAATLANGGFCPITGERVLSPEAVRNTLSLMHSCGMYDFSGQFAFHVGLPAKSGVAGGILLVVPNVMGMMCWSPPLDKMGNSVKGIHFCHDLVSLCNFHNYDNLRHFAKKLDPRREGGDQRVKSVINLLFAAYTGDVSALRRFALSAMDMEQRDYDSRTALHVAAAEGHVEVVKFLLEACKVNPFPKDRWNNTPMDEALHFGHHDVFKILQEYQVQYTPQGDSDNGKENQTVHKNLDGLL
In short: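 MDA-MB-231 cells pre-cultured 24 h at 37°C, then given compound or 0.1% DMSO for a further 12 h. Cells washed in PBS and lysed in RIPA at 4°C. Glutamate in the lysate measured with an Amplex Red glutamic acid kit per the manufacturer's protocol.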

MDA-MB-231 [7] = assay: Induction of apoptosis in human MDA-MB-231 cells assessed as early apoptotic cells at 640 nM incubated for 12 hrs by annexin V-FITC/PI based flow cytometric analysis (reference value: 1.2%); format: functional; in short: as §2
MDA-MB-231 [8] = assay: Induction of apoptosis in human MDA-MB-231 cells assessed as viable cells at 640 nM incubated for 12 hrs by annexin V-FITC/PI based flow cytometric analysis (reference value: 98.1%); format: functional; settings: read-out: Activity; in short: as §2
MDA-MB-231 [9] = assay: Antiproliferative activity against human MDA-MB-231 cells after 24 hrs by MTT assay relative to control; format: functional
In short: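 MDA-MB-231 cells kept in DMEM with 10% FBS at 37°C, 5% CO2. Seeded at 5×10^3 cells/well and left 24 h, then exposed to compounds at 0.078-10 µM for 24 h. 0.1% DMSO served as the vehicle control. MTT added for 4 h, formazan dissolved in DMSO, absorbance read at 570 nm. IC50 derived. Each run in triplicate, repeated at least three times.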

MDA-MB-231 [10] = assay: Antitumor activity against human MDA-MB-231 cells xenografted in BALB/c nude mouse assessed as reduction in tumor weight at 25 to 50 mg/kg, ip administered every 3 days for 4 weeks; format: functional, organism-based; settings: dose 25-50 mg/kg; in short: as §3
MDA-MB-231 [11] = assay: Induction of apoptosis in human MDA-MB-231 cells assessed as late apoptotic cells at 320 nM incubated for 12 hrs by annexin V-FITC/PI based flow cytometric analysis (reference value: 0.7%); format: functional; in short: as §2
[12] = Toxicity in BALB/c nude mouse xenografted with human MDA-MB-231 cells assessed as heart tissue damage at 25 to 50 mg/kg, ip administered every 3 days for 4 weeks; format: organism-based; settings: in vivo, 672 h, dose 25-50 mg/kg; in short: as §1
MDA-MB-231 [13] = assay: Antitumor activity against human MDA-MB-231 cells xenografted in BALB/c nude mouse assessed as reduction in tumor volume at 25 to 50 mg/kg, ip administered every 3 days for 4 weeks; format: functional, organism-based; settings: dose 25-50 mg/kg; in short: as §3

inhibition [6]: Dose-Dependent Effect
SMILES: CC(=O)O[C@H]1C=C([C@H](C)[C@H]2CC(C)=C(C)C(=O)O2)[C@@]2(C)CC[C@H]3[C@@H](C[C@H]4O[C@]45[C@@H](OC(=O)CCCC(=O)Nc4ccc(N6CCOCC6)c(F)c4)C=CC(=O)[C@]35C)[C@@]12O
Activity [1]: Non-Toxic
Activity (MDA-MB-231 [2]): Dose-Dependent Effect
Activity (MDA-MB-231 [3]): 11.7%
Activity [4]: Non-Toxic
inhibition (MDA-MB-231 [5]): Active
Activity (MDA-MB-231 [7]): 28.5%
viability at 0.64 µM (MDA-MB-231 [8]): 59.7%
inhibition (INH) (MDA-MB-231 [9]): 95.2%
Activity (MDA-MB-231 [10]): Active
Activity (MDA-MB-231 [11]): 2.9%
Activity [12]: Non-Toxic
Activity (MDA-MB-231 [13]): Active

From ChEMBL document CHEMBL4811218, “Discovery and optimization of withangulatin A derivatives as novel glutaminase 1 inhibitors for the treatment of triple-negative breast cancer” (Eur J Med Chem, 2021)
